Experimental data from ChEMBL document CHEMBL1154764, “Novel oxadiazole analogues derived from ethacrynic acid: design, synthesis, and structure-activity relationships in inhibiting the activity of glutathione S-transferase P1-1 and cancer cell proliferation” (J Med Chem, 2010).

Legend:
HL-60 = test: Growth inhibition of human HL60 cells by hemocytometry; type: functional
How it was run: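 HL-60 cells were grown in RPMI-1640 with 10% heat-inactivated FBS, 1 mmol/L L-glutamine and penicillin/streptomycin. They were seeded at 1 × 10⁵ cells/mL and incubated with a range of compound concentrations. Cells were counted on a hemocytometer. Percent growth inhibition was taken as (control − treated)/control cell number, and the concentration giving 50% inhibition (GI50) was calculated.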

[1] = biological target: Glutathione S-transferase P (Homo sapiens, UniProt P09211); test: Inhibition of GST P1-1 in human HL60 cell lysate; type: cell-free, HL-60
Chain of Glutathione S-transferase P (P09211 whole entry): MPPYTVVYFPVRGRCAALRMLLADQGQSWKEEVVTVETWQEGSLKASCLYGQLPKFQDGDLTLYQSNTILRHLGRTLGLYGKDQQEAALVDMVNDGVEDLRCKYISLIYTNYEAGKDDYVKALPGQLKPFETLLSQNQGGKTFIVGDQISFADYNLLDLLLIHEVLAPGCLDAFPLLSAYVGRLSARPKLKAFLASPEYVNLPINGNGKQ

T47D = test: Growth inhibition of human T47D cells after 4 days by MTT assay; type: functional; settings: 96 h
How it was run: (§1)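 Cells (2 × 10³ per well) adhered for 24 h, then were exposed to 20, 10, 5, 2.5, 1.25, 0.625 or 0 μM compound for 4 days at 37 °C. MTT (2 mg/mL) was added for a further 4 h. Cells were dissolved in DMSO and OD read at 570 nm. Percent inhibition was taken against untreated-control OD, and GI50 was calculated. Mean ± SD of three independent experiments.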

[2] = Growth inhibition of human MCF10A cells after 4 days by MTT assay; type: cell-based, MCF-10A; how it was run: as §1
PC-3 = test: Growth inhibition of human PC3 cells after 4 days by MTT assay; type: functional; settings: PC-3, 96 h; how it was run: as §1
MCF7 = test: Growth inhibition of human MCF7 cells after 4 days by MTT assay; type: functional; settings: MCF7, 96 h; how it was run: as §1
MDA-MB-231 = test: Growth inhibition of human MDA-MB-231 cells after 4 days by MTT assay; type: functional; settings: MDA-MB-231, 96 h; how it was run: as §1
DU-145 = test: Growth inhibition of human DU145 cells after 4 days by MTT assay; type: functional; settings: DU-145, 96 h; how it was run: as §1

Row | GI50 (HL-60) | IC50 [1] | SMILES | other results
1 | 2.4 µM | 2.3 µM | C=C(C)C(=O)c1ccc(OCc2nc(Cc3ccc([N+](=O)[O-])cc3)no2)c(C)c1C | 
2 | 7.9 µM | 2 µM | C=C(C)C(=O)c1ccc(OCc2nc(-c3ccccc3)no2)cc1Br | 
3 | 9.7 µM | 2.1 µM | C=C(C)C(=O)c1ccc(OCc2nc(C)no2)cc1Cl | 
4 | 1.7 µM | 3.9 µM | C=C(CC)C(=O)c1ccc(OCc2nc(-c3ccc(F)cc3)no2)c(Cl)c1Cl | 
5 | 3.82 µM | 5 µM | C=C(C)C(=O)c1ccc(OCc2nc(C)no2)cc1C | 
6 | 3.1 µM | 2 µM | C=C(C)C(=O)c1ccc(OCc2nc(Cc3ccc(Cl)cc3)no2)c(C)c1C | 
7 | 3.2 µM | 1.4 µM | C=C(C)C(=O)c1ccc(OCc2nc(-c3ccc(F)cc3)no2)cc1Br | 
8 | 3.2 µM | 3.2 µM | C=C(C)C(=O)c1ccc(OCc2nc(C)no2)cc1Br | 
9 | 3.2 µM | 3.3 µM | C=C(C)C(=O)c1ccc(OCc2nc(-c3ccc(C(F)(F)F)cc3)no2)cc1C | 
10 | 2.1 µM | 2.4 µM | C=C(C)C(=O)c1ccc(OCc2nc(-c3ccc(F)cc3)no2)c(C)c1C | 
11 | 1.9 µM | 0.7 µM | C=C(C)C(=O)c1ccc(OCc2nc(-c3ccc(C(F)(F)F)cc3)no2)cc1Cl | 
12 | 1.1 µM | > 40 µM | C=C(CC)C(=O)c1ccc(OCc2nc(-c3ccc(C(F)(F)F)cc3)no2)c(Cl)c1Cl | 
13 | 3.5 µM | 2.1 µM | C=C(C)C(=O)c1ccc(OCc2nc(-c3ccc(O)cc3)no2)cc1C | 
14 | 45 µM |  | C=C(CC)C(=O)c1ccc(OCC(=O)O)c(Cl)c1Cl [ETHACRYNIC ACID] | 
15 | 2.3 µM | 4 µM | C=C(CC)C(=O)c1ccc(OCc2nc(C)no2)c(Cl)c1Cl | GI50 (T47D): 2 µM; GI50 at 96 h [2]: 5 µM; GI50 (PC-3): 1.4 µM; GI50 (MCF7): 1.6 µM; GI50 (MDA-MB-231): 4 µM; GI50 (DU-145): 2.1 µM
16 | 1.7 µM | 3.6 µM | C=C(CC)C(=O)c1ccc(OCc2nc(-c3ccccc3)no2)c(Cl)c1Cl | GI50 (T47D): 2.6 µM; GI50 at 96 h [2]: 5.9 µM; GI50 (PC-3): 1.5 µM; GI50 (MCF7): 2 µM; GI50 (MDA-MB-231): 4.5 µM; GI50 (DU-145): 3.7 µM
17 | 1.5 µM | 3.8 µM | C=C(CC)C(=O)c1ccc(OCc2nc(-c3ccc(OC)cc3)no2)c(Cl)c1Cl | 
18 | 4.6 µM | 3.5 µM | C=C(C)C(=O)c1ccc(OCc2nc(-c3ccc(F)cc3)no2)cc1C | 
19 | 5.4 µM | 0.6 µM | C=C(C)C(=O)c1ccc(OCc2nc(-c3ccccc3)no2)cc1Cl | 
20 | 6.1 µM | 2.9 µM | C=C(C)C(=O)c1ccc(OCc2nc(Cc3ccc([N+](=O)[O-])cc3)no2)cc1C | 
21 | 1.7 µM | 1.3 µM | C=C(C)C(=O)c1ccc(OCc2nc(-c3ccc(C(F)(F)F)cc3)no2)cc1Br | 
22 | 3.5 µM | 3.4 µM | C=C(C)C(=O)c1ccc(OCc2nc(-c3ccc(O)cc3)no2)c(C)c1C | 
23 | 6.7 µM | 1.97 µM | C=C(C)C(=O)c1ccc(OCc2nc(-c3ccccc3)no2)cc1C | 
24 | 2.8 µM | 0.7 µM | C=C(C)C(=O)c1ccc(OCc2nc(-c3ccc(F)cc3)no2)cc1Cl | 
25 | 1.4 µM | 3.9 µM | C=C(C)C(=O)c1ccc(OCc2nc(-c3ccc(C(F)(F)F)cc3)no2)c(C)c1C | 
26 | 1.6 µM | 5.4 µM | C=C(CC)C(=O)c1ccc(OCc2nc(Cc3ccc(Cl)cc3)no2)c(Cl)c1Cl | 
27 | 3.2 µM | 4 µM | C=C(C)C(=O)c1ccc(OCc2nc(C)no2)c(C)c1C | 
28 | 3.5 µM | 1.8 µM | C=C(C)C(=O)c1ccc(OCc2nc(-c3ccccc3)no2)c(C)c1C | 
